Reference: ChEMBL document CHEMBL5365533, “DNA major versus minor groove occupancy of monomeric and dimeric crystal violet derivatives. Toward structural correlations” (Bioorg Med Chem, 2023)
The source made the active and inactive calls. No cut-off for these calls is given here.

What was measured:
[1] = tested on: Calf thymus DNA; assay: Ratio of Kapp for displacement of ethidium bromide from calf thymus DNA/EtBr complex to Kapp for displacement of ethidium bromide from calf thymus DNA/EtBr in presence of methyl green; format: nucleic-acid assay; conditions: Bos taurus
How it was run: (§1)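 Fluorescence titration of CT DNA (1.0 μM/bp) plus ethidium (0.5 μM), with or without netropsin or methyl green (0.5 μM each), against increasing ligand in 10 mM Tris-HCl pH 7.0. Excitation 520 nm, emission 590 nm, read after 3 min equilibration. C50 is the concentration giving 50% fluorescence loss; Kapp = 9.5×10^6 M⁻¹ × C_ethidium/C50.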

[2] = tested on: Calf thymus DNA; assay: Binding affinity to calf thymus DNA assessed as change in melting temperature by UV thermal denaturation assay; format: nucleic-acid assay; conditions: Bos taurus
How it was run: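 CT DNA in 10 mM Tris-HCl pH 7.0 at a DNA:ligand ratio of 30:1, in 1 cm quartz cuvettes. Absorbance read every 2 °C from 25 to 95 °C, heating at 1 °C/min. Tm taken from first-derivative plots.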

[3] = tested on: Calf thymus DNA; assay: Ratio of Kapp for displacement of ethidium bromide from calf thymus DNA/EtBr complex to Kapp for displacement of ethidium bromide from calf thymus DNA/EtBr in presence of netropsin; format: nucleic-acid assay; conditions: Bos taurus; how it was run: as §1
[4] = tested on: Calf thymus DNA; assay: Binding affinity to calf thymus DNA in Tris-HCl buffer at pH 7.0 assessed as change in entropy at 100 uM by isothermal titration […] analysis; format: nucleic-acid assay; conditions: Bos taurus
How it was run: (§2)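 ITC of CT DNA (100 μM/bp in cell) titrated with ligand (100 μM in syringe), 10 mM Tris-HCl pH 7.0; 25 injections of 10 μL at 30 °C, or for one ligand 50 injections of 5 μL at 27 °C. Buffer-into-DNA heats subtracted; single-site model gives K, N, ΔH and ΔS.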

[5] = Displacement of Ethidium bromide from NFAT1 (5-GAAAAA-3') hairpin DNA (unknown origin)/EtBr complex assessed as binding constant by crystal violet staining based analysis
[6] = Binding affinity to DDD (5-CGAATT-3') hairpin DNA (unknown origin) assessed as binding constant by isothermal titration calorimetry
[7] = tested on: Calf thymus DNA; assay: Binding affinity to calf thymus DNA in Tris-HCl buffer at pH 7.0 assessed as change in enthalpy at 100 uM by isothermal titration […] analysis; format: nucleic-acid assay; conditions: Bos taurus; how it was run: as §2
[8] = tested on: Calf thymus DNA; assay: Binding affinity to calf thymus DNA in Tris-HCl buffer at pH 7.0 assessed as minimal change in viscosity at 2 to 26 uM incubated for 30 mins by Ostwald viscometer analysis; format: nucleic-acid assay; conditions: Bos taurus, dose 2-26 µM
How it was run: (§3)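 Ostwald viscometer at 23.0 ± 1 °C. CT DNA held at 300 μM/bp in 10 mM Tris-HCl pH 7.0 with ligand or ethidium at 0–26 μM, incubated 30 min before timing flow. (η/η0)^1/3 plotted against [ligand]/[DNA]; three replicates, SD shown.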

[9] = tested on: Calf thymus DNA; assay: Binding affinity to calf thymus DNA in Tris-HCl buffer at pH 7.0 assessed as lengthening of DNA from intercalation of drug incubated for 30 mins by Ostwald viscometer analysis; format: nucleic-acid assay; conditions: Bos taurus; how it was run: as §3
[10] = Displacement of Ethidium bromide from G5C5 (5'-AAAGGGGG-CCCCCTTT-3') DNA (unknown origin)/EtBr complex assessed as decrease in initial absorbance of DNA by crystal violet staining based analysis
[11] = tested on: Calf thymus DNA; assay: Binding affinity to calf thymus DNA assessed as bathochromic shift by UV spectroscopic analysis; format: nucleic-acid assay; conditions: Bos taurus
How it was run: (§4)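 UV titration in 10 mM Tris-HCl pH 7.0 with ligand fixed at 5.0 μM and CT DNA:ligand ratios of 0:1, 1:1, 2:1, 5:1, 10:1 and 30:1.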

[12] = Displacement of Ethidium bromide from STAT6 (5'-TCCTAG-3') hairpin DNA (unknown origin)/EtBr complex assessed as binding constant by crystal violet staining based analysis
[13] = tested on: DNA; assay: Displacement of Ethidium bromide from (AT)5 (5'-GGGATATA-TATATCCC-3') DNA (unknown origin)/EtBr complex assessed as decrease in initial absorbance of DNA by crystal violet staining based analysis; format: nucleic-acid assay
[14] = tested on: Calf thymus DNA; assay: Binding affinity to calf thymus DNA in Tris-HCl buffer at pH 7.0 assessed as rigidification of DNA from intercalation of drug incubated for 30 mins by Ostwald viscometer analysis; format: nucleic-acid assay; conditions: Bos taurus; how it was run: as §3
[15] = tested on: DNA; assay: Displacement of Ethidium bromide from A5T5 (5'-GGGAAAAATTTTTCCCCC-3') DNA (unknown origin)/EtBr complex assessed as decrease in initial absorbance of DNA by crystal violet staining based analysis; format: nucleic-acid assay
[16] = tested on: Calf thymus DNA; assay: Binding affinity to calf thymus DNA in Tris-HCl buffer at pH 7.0 assessed as differential groove occupancy at 100 uM by ITC analysis; format: nucleic-acid assay; conditions: Bos taurus; how it was run: as §2
[17] = Binding affinity to DDD hairpin DNA (unknown origin) in Tris-HCl buffer at pH 5.0 assessed as negative induced CD bands formation at 310nm at 1 mM incubated for 5 mins by CD spectra analysis
How it was run: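 Ligand (1 mM stock) added in small aliquots to DDD hairpin (8.8 μM) in 10 mM Tris-HCl pH 5.0; mixed by inversion and incubated 5 min at 20 °C. CD recorded 215–350 nm in 0.5 nm steps as the average of three scans.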

[18] = tested on: AT rich DNA; assay: Displacement of Ethidium bromide from AT3 (5'-ATATAT-3') hairpin DNA (unknown origin)/EtBr complex assessed as binding constant by crystal violet staining based analysis; format: nucleic-acid assay
[19] = Displacement of Ethidium bromide from cMyc (5'-CACGTG-3') hairpin DNA (unknown origin)/EtBr complex assessed as binding constant by crystal violet staining based analysis
[20] = Binding affinity to DDD hairpin DNA (unknown origin) assessed as binding constant at 100 uM by ITC analysis
How it was run: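 Isothermal titration calorimetry of DDD hairpin (10 μM in cell) titrated with ligand (100 μM in syringe), 10 mM Tris-HCl pH 7.0, 30 °C; 25 injections of 10 μL. Heats of dilution subtracted; single-site binding model fitted; K averaged from triplicate experiments.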

[21] = tested on: Calf thymus DNA; assay: Binding affinity to calf thymus DNA assessed as hypochromic shift by UV spectroscopic analysis; format: nucleic-acid assay; conditions: Bos taurus; how it was run: as §4

Ratio [1]: > 8
ΔTm [2]: 2.8 °C
Ratio [3]: 1.3
deltaS [4]: 122 cal/mol
K [5]: 0.19 10^5/M
K [6]: 14.6 10^5/M
deltaH [7]: 29.7 kcal/mol
Activity [8]: Dose-Dependent Effect
Activity [9]: Active
C50 [10]: 2.05 µM
Activity [11]: Active
K [12]: 1.06 10^5/M
C50 [13]: 1.57 µM
Activity [14]: Active
C50 [15]: 1.86 µM
Activity [16]: Active
Activity [17]: Active
K [18]: 0.21 10^5/M
K [19]: 1.26e+06 M⁻¹
K [20]: 14.6 10^5/M
Activity [21]: Active
SMILES: Cc1cc(N(C)C)cc(C)c1C(=C1C=CC(=[N+](C)C)C=C1)c1ccc(N(C)C)cc1
